The text below walks through data of ChEMBL document CHEMBL1153374, “Synthesis, anti-inflammatory, and antioxidant activities of 18beta-glycyrrhetinic acid derivatives as chemical mediators and xanthine oxidase inhibitors” (Bioorg Med Chem, 2009).

Data set [1] has as its system RAW264.7. The data set can be described thus: Inhibition of LPS-induced TNFalpha release in mouse RAW264.7 cells pretreated 1 hr before LPS challenge by enzyme immunoassay. The format is functional, cell-based. In outline:
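RAW 264.7 murine macrophages were incubated with compound (diluted from DMSO stock; final DMSO <0.5% v/v), then stimulated with LPS. Secreted TNF-α in culture supernatant was quantified by EIA kit. Data are means ± SD, n = 3–6. IC50 was taken from concentration–response curves.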

The subject of data set [2] is Neutrophil. The data set can be described thus: Inhibition of fMLP/cytochalasin B-stimulated super oxide anion generation in Sprague-Dawley rat neutrophils. In kind it is functional, cell-based. In outline: (§1)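 Peripheral blood neutrophils were isolated from Sprague-Dawley rats. Stimulus was fMLP (0.3 µM) with cytochalasin B (5 µg/mL) for 30 min, or PMA (3 nM). Superoxide was measured as SOD-inhibitable cytochrome c reduction. DPI was the reference inhibitor. IC50 was taken from concentration–response curves; means ± SD, n = 3–6.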

The test system of the next data set is Nucleic Acid. The data set can be described thus: Inhibition of superoxide anion induced DNA damage of Escherichia coli pBR322 at 300 uM by gel electrophoresis. The format is functional. In a few lines: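 Supercoiled pBR322 plasmid DNA (1 µg/µL) was exposed to xanthine (2 mM)/xanthine oxidase (0.7 U/mL) in 10 mM phosphate buffer, pH 7.4, with compound for 20 min at 37 °C. SOD and quercetin served as comparators. Mixtures were electrophoresed on 1.0% agarose with ethidium bromide (0.05 µg/mL) in TAE, 100 V, 30 min.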

For data set [3], the system named is Radical scavenging activity. The data set can be described thus: Antioxidant activity assessed as DPPH radical scavenging activity. In kind it is functional.
For data set [4], the system named is Neutrophil. The data set can be described thus: Inhibition of PMA-stimulated super oxide anion generation in Sprague-Dawley rat neutrophils. In kind it is functional, cell-based. In outline:
as §1

Data set [5] relates to RAW264.7. In words: Inhibition of LPS-induced nitric oxide generation in mouse RAW264.7 cells pretreated 1 hr before LPS challenge by Griess method. The format is functional, cell-based. In a few lines: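 Plated RAW 264.7 cells were preincubated with compound for 1 h at 37 °C, then stimulated with LPS at 1 µg/mL for 24 h. Nitrite accumulated in the medium was measured by the Griess reaction. Results are % inhibition at a single concentration or IC50 from concentration curves. Data are means ± SD, n = 3–6. Final DMSO <0.5%.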

Data set [6] addresses Xanthine dehydrogenase/oxidase (Homo sapiens, UniProt P47989). The data set can be described thus: Inhibition of xanthine oxidase. In outline:
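Xanthine oxidase activity measured at 25 °C with xanthine as substrate, in 70 mM phosphate buffer (pH 7.5), following a modified published protocol. Compounds were taken from 30 mM DMSO stocks diluted in DMSO, with final DMSO below 0.5% (v/v).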

In data set [7] the test system is RAW264.7. The data set can be described thus: Inhibition of LPS-induced iNOS protein expression in mouse RAW264.7 cells at 3 uM pretreated 1 hr before LPS challenge by Western blot. In kind it is functional, cell-based. In a few lines:
(§2)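 RAW 264.7 cells were pretreated 1 h with compound at 3 or 10 µM, then given LPS at 50 ng/mL for 24 h. Cells were washed with PBS, lysed in Laemmli SDS buffer and run on 10% SDS–PAGE, then transferred to PVDF and blocked in 5% milk/TBST. Blots were probed with monoclonal anti-iNOS (1:1000, 1 h) and HRP anti-mouse IgG (1:10,000), with ECL detection.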

Data set [8] concerns RAW264.7. In words: Inhibition of LPS-induced iNOS protein expression in mouse RAW264.7 cells at 10 uM pretreated 1 hr before LPS challenge by Western blot. The format is functional, cell-based. In a few lines: as §2

Calls of active or inactive are those of the source. The rule behind the calls is not given here.

Xanthine dehydrogenase/oxidase, sequence (P47989 whole entry): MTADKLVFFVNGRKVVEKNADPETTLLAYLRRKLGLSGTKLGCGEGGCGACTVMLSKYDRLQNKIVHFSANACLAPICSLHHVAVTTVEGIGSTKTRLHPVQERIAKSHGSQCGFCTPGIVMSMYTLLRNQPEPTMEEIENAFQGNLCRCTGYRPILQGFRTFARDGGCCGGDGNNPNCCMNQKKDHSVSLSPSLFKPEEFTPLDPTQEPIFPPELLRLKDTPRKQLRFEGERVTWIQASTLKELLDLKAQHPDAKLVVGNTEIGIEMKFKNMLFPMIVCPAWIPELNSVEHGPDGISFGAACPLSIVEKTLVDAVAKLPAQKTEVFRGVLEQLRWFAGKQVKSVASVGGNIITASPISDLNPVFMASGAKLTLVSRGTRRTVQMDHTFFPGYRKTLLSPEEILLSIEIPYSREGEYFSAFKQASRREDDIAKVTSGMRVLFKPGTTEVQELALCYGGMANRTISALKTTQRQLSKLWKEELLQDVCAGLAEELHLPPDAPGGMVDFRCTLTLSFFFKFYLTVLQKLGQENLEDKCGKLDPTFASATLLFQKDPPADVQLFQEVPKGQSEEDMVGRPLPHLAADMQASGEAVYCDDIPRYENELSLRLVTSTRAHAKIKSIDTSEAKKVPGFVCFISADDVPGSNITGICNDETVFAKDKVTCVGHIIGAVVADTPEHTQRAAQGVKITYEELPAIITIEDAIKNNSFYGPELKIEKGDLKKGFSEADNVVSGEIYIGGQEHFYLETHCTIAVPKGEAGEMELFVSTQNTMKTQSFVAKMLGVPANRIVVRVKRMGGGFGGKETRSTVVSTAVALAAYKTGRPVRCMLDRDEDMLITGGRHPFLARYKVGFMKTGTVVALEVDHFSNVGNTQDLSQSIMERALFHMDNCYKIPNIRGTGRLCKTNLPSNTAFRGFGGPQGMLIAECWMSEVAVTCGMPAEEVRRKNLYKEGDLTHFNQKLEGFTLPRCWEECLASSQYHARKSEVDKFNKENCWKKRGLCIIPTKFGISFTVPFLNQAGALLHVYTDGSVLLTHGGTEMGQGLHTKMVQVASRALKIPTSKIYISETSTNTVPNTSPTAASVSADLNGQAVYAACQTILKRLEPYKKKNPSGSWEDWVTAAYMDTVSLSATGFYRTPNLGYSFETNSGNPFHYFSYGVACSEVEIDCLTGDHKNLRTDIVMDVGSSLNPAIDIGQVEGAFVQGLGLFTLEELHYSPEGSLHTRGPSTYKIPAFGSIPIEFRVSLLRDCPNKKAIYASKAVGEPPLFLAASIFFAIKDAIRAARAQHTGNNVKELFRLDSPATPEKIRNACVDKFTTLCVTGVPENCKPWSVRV

Regarding `C=C(C)[C@@H]1CC[C@]2(C)[C@H](C(=O)C=C3[C@@H]4C[C@@](C)(C(=O)Nc5ccccc5)CC[C@]4(C)CC[C@]32C)[C@@]1(C)CCC(=O)O`, in the data set with RAW264.7 [1], the IC50 stood at 27.7 µM and the inhibition result was “Dose-dependent effect”.
Turning to `C=C(C)[C@@H]1CC[C@]2(C)[C@H](C(=O)C=C3[C@@H]4C[C@@](C)(C(=O)NC(C)C)CC[C@]4(C)CC[C@]32C)[C@@]1(C)CCC(=O)O`, in the data set on Neutrophil [2], 9.8 µM corresponded to half-maximal inhibition (IC50) and the inhibition entry was “Dose-dependent effect”. Also, in the data set with Nucleic Acid, the inhibition entry is “Active”. Also, the inhibition entry in data set [3] is “inactive”.
Consider `COC(=O)[C@@]1(C)CC[C@]2(C)CC[C@]3(C)C(=CC(=O)[C@@H]4[C@@]5(C)CCC(=O)OC(C)(C)[C@@H]5CC[C@]43C)[C@@H]2C1`, for which the inhibition result with Nucleic Acid was “Active”. Besides, in the data set with Neutrophil [4], the IC50 was 12.9 µM and the inhibition entry was “Dose-dependent effect”. Further, the inhibition result in [3] is “inactive”.
On to `CC(=N)NCc1cccc(CN)c1` [1400W], for which the IC50 with RAW264.7 [5] came to 1.5 µM.
`C=C(C)[C@@H]1CC[C@]2(C)[C@H](C(=O)C=C3[C@@H]4C[C@@](C)(C(=O)OC(C)C)CC[C@]4(C)CC[C@]32C)[C@@]1(C)CCC(=O)OC`: the IC50 in the data set on RAW264.7 [5] was above 30 µM.
For `CC1(C)C(=O)CC[C@]2(C)[C@H]3C(=O)C=C4[C@@H]5C[C@@](C)(C(=O)O)CC[C@]5(C)CC[C@@]4(C)[C@]3(C)CC[C@@H]12`, in the data set with Neutrophil [2], 10.3 µM corresponded to half-maximal inhibition (IC50) and the inhibition result is “Dose-dependent effect”. The inhibition result in the data set with Nucleic Acid was “Active”. Also, in the data set on RAW264.7 [5], the IC50 is above 30 µM. Further, in [3], the inhibition entry is “inactive”. Besides, in data set [6], the “inhibition (INH)” value is given as “Not Active”.
On to `C=C(C)[C@@H]1CC[C@]2(C)[C@H](C(=O)C=C3[C@@H]4C[C@@](C)(C(=O)OC)CC[C@]4(C)CC[C@]32C)[C@@]1(C)CCC(=O)OC`, for which, in the data set on RAW264.7 [5], the IC50 was above 30 µM.
For the compound `CC1(C)[C@@H](O)CC[C@]2(C)[C@H]3C(=O)C=C4[C@@H]5C[C@@](C)(C(=O)O)CC[C@]5(C)CC[C@@]4(C)[C@]3(C)CC[C@@H]12` [ENOXOLONE], in the data set with RAW264.7 [1], the IC50 worked out at 1.3 µM and the inhibition result was “Dose-dependent effect”.
With `C=C(C)[C@@H]1CC[C@]2(C)[C@H](C(=O)C=C3[C@@H]4C[C@@](C)(C(=O)NC(C)C)CC[C@]4(C)CC[C@]32C)[C@@]1(C)CCC(=O)OC`, the inhibition result in the data set on Nucleic Acid, in the data set with RAW264.7 [7] and in the data set on RAW264.7 [8] was “Active” each time. Also, the values for the IC50 in the data set with RAW264.7 [5] and in the data set on Neutrophil [4] were 13.1 µM and 15.6 µM, respectively. Also, the inhibition result in the data set on Neutrophil [4] was “Dose-dependent effect”. Moreover, the inhibition entry in data set [3] is “inactive”.
Turning to `C=C(C)[C@@H]1CC[C@]2(C)[C@H](C(=O)C=C3[C@@H]4C[C@@](C)(C(=O)OC)CC[C@]4(C)CC[C@]32C)[C@@]1(C)CCC(=O)O`, in the data set with RAW264.7 [1], the IC50 is 26.1 µM and the inhibition entry was “Dose-dependent effect”.
In the case of `c1ccc2c(c1)[I+]c1ccccc1-2` [DIPHENYLENEIODONIUM CHLORIDE], the IC50 in the data set with Neutrophil [2] came to 2.7 µM; with Neutrophil [4] it was 1.8 µM. In addition, the inhibition result with Neutrophil [2] and in the data set with Neutrophil [4] was “Dose-dependent effect” throughout.
For `O=c1c(-c2ccc(O)cc2)coc2cc(O)cc(O)c12` [GENISTEIN], in the data set with RAW264.7 [1], the IC50 was determined as 26.5 µM and the inhibition result is “Dose-dependent effect”.
Consider `Oc1ncnc2[nH]ncc12` [ALLOPURINOL], for which the inhibition entry in data set [3] is “inactive”. In addition, the “inhibition (INH)” value in [6] is reported as “Not Active”.
With `C=C(C)[C@@H]1CC[C@]2(C)[C@H](C(=O)C=C3[C@@H]4C[C@@](C)(C(=O)O)CC[C@]4(C)CC[C@]32C)[C@@]1(C)CCC(=O)O`, in the data set on Neutrophil [2], the IC50 is 7 µM and the inhibition entry was “Dose-dependent effect”. Further, in the data set on Nucleic Acid, the inhibition result was “Active”. Besides, the inhibition result in data set [3] is “inactive”.
Consider `C=C(C)[C@@H]1CC[C@]2(C)[C@H](C(=O)C=C3[C@@H]4C[C@@](C)(C(=O)Nc5ccccc5)CC[C@]4(C)CC[C@]32C)[C@@]1(C)CCC(=O)OC`, for which, in the data set on RAW264.7 [1], the IC50 stood at 15.5 µM and the inhibition result is “Dose-dependent effect”.
In the case of `C=C(C)[C@@H]1CC[C@]2(C)[C@H](C(=O)C=C3[C@@H]4C[C@@](C)(C(=O)OCc5ccccc5)CC[C@]4(C)CC[C@]32C)[C@@]1(C)CCC(=O)OC`, in the data set on Nucleic Acid, the inhibition result is “Active”. Besides, the IC50 in the data set with RAW264.7 [5] was above 30 µM; in the data set on Neutrophil [4], 17 µM; in the data set on RAW264.7 [1], 13.7 µM. The inhibition entry in the data set on Neutrophil [4] and in the data set on RAW264.7 [1] was “Dose-dependent effect” each time. Further, the inhibition entry in data set [3] was “inactive”.
For `C=C(C)[C@@H]1CC[C@]2(C)[C@H](C(=O)C=C3[C@@H]4C[C@@](C)(C(=O)OCc5ccccc5)CC[C@]4(C)CC[C@]32C)[C@@]1(C)CCC(=O)O`, in the data set with RAW264.7 [1], the IC50 came to 2.3 µM and the inhibition entry was “Dose-dependent effect”.
